Results: paper PMC10601058 (ACS Omega, 2023)

Columns and labels:
[1] = system: nitric oxide (NO) production in RAW 264.7 stimulated by LPS; assay: Nitric oxide inhibition in RAW 264.7 induced by LPS; assay type: cell-based; details: Mus musculus, RAW264.7, 24 h, read-out: no. inhibition %
Outline: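 Mouse RAW 264.7 cells at 1 × 10^6 cells/mL were treated with test compound at 10 μM or L-NAME at 250 μM. After 1 h, 1 μg/mL LPS was added for 24 h. Supernatant nitrite was measured with Griess reagent at 540 nm against a standard curve run alongside the samples.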

[2] = MTT cytotoxicity assay on HepG2; assay type: cell-based; details: human, HepG2 cells
Outline: (§1)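 Cells were maintained in DMEM with 10% FBS and 1% pen-strep at 37 °C, 5% CO2, to 80% confluence. They were seeded in 96-well plates and exposed to test compound at 25 μM for 24 h. Viability was determined by MTT and given as % viability, mean ± SD of two independent experiments.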

[3] = MTT cytotoxicity assay on RAW 264.7; assay type: cell-based; details: mouse, RAW 264.7 cells
Outline: as §1

[4] = system: pin-1; details: read-out: IC50 (pin-1); cited from earlier work
[5] = system: HepG2; details: dose of 100 μM; cited from earlier work

Compound `COC(=O)[C@@H](N)CCCNC(N)=N[N+](=O)[O-]` [L-NAME, L-NG-nitro arginine methyl ester] has an inhibition at 250 µM [1] of 84.76 ± 0.4%.

For `CC(=O)O[C@@H]1CC[C@@]2(C)[C@@H](CC[C@]3(C)[C@@H]2C(=O)C=C2[C@@H]4[C@@H](C)[C@H](C)CC[C@]4(C)CC[C@]23C)[C@@]1(C)C(=O)O` [compound 1, 3-acetyl-11-keto-β-boswellic acid], the viability at 24 h, 25 µM [2] is given as 86 ± 2.6%, the viability at 24 h, 25 µM [3] is given as 92 ± 1.2% and the IC50 [4] is given as 50 µM. It also gave an inhibition at 10 µM [1] of 74 ± 0.1%.

In the case of `Cc1ccc(C(C)C)c(O)c1` [thymol], the “effect on APAP hepatotoxicity in HepG2” value [5] is given as “ameliorated APAP hepatotoxicity”.
